Cneo AK release: Cryptococcus neoformans cell lysis inducers, primary screen, AK release luminescence, single concentration; C. neoformans lysis, adenylate kinase release luminescence, 4 h; normalised: neutral wells 0, clomiphene wells 100; lysis activity, % at 15 µM; actives 0.2% (n = 360,000); AID 651654, 2012;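 active = mean lysis activity across replicates of at least 80%, whatever share of replicates individually reach that level; inactive = mean lysis activity below 80%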
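Assay system: C. neoformans cells. Amount: yeast cell density of 5 × 10^6 cells/mL. Technique: AK luminescence. Buffer or medium: YPD. Times: static 4 h at 37 °C with compound, 1 h detection. Dosing: single-point compound dose. Read-out: lysis from increased AK signal.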
DAGLB inhibitor: DAGLB lipase inhibitors, primary screen, biochemical, fluorescence, HTS; Diacylglycerol lipase-beta (Homo sapiens), Q8NCG7; HEK293T DAGLB membrane lysate, EnzChek fluorogenic substrate; inhibition, % at 5.17 µM; actives 0.059% (n = 340,000); AID 504411, 2011; in the data active = inhibition above about 34%;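 note: 0% = enzyme with vehicle and 100% = wells lacking enzyme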
Target sequence (Q8NCG7 whole entry, looked up): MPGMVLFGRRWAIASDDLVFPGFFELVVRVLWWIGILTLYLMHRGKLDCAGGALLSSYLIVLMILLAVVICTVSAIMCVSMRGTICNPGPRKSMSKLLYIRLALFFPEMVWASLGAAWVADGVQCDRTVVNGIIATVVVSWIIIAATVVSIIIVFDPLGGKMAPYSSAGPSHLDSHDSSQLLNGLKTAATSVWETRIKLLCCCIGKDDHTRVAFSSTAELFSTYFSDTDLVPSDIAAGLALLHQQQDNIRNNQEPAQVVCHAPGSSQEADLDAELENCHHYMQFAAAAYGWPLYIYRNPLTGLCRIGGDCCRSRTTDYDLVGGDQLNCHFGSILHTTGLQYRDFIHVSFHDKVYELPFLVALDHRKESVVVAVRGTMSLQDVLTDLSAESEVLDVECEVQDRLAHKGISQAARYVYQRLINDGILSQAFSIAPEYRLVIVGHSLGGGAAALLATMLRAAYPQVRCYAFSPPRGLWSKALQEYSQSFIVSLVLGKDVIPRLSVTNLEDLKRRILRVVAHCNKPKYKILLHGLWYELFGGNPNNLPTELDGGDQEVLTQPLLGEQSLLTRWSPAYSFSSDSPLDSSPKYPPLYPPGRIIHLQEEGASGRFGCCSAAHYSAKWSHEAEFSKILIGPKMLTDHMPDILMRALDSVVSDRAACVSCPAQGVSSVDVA
MT1-MMP act inh: blockers of MT1-MMP proenzyme processing, primary screen, HT1080 RFP-PRO-GFP cells, GFP/RFP fluorescence | GFP/RFP ratio fluorescence, overnight; percent of plate control window, DMSO zero | Matrix metalloproteinase-14 (Homo sapiens), P50281 | actives 0.061% (n = 360,000) | GFP/RFP ratio change, % at 20 µM;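 active = GFP/RFP ratio change of at least 30% with cell ATP level not reduced by more than half and red fluorescence within 50% of control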
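Assay system: RFP-PRO-GFP reporter HT1080 cells; read-out basis: GFP/RFP fluorescence ratio; benchmarks: DMSO wells and RFP-L50D-GFP cells; doses: 20 µM single dose, 1% DMSO; schedule: overnight cell settling, then overnight compound exposure, 37 °C, 5% CO2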
Ecoli rRNA inh: reduced GFP signal of wild-type E. coli, primary screen, bacterial rRNA inhibitor project, GFP/RFP fluorescence, OD600, single point; E. coli WT GFP vs humanized-ribosome RFP mutants, 24 h; stronger effect = lower value; DMSO median 0, no signal -100; actives 1.6% (n = 350,000); GFP signal change (wild-type ribosome), % (test concentration not listed);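 active = significant combined selectivity score with lowered wild-type GFP, culture density cut under 30%, mutant RFP and density less affected; inactive = any of these conditions unmet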
SKN-1 inh: suppressors of acrylamide-induced Pgst-4::GFP reporter in worms, primary screen, SKN-1 inhibitor project, whole organism, uHTS, GFP/RFP fluorescence ratio, strain VP596 | C. elegans VP596 Pgst-4::GFP/RFP ratio, 24 h | inhibition, % at 21.8 µM | actives 0.49% (n = 360,000);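 active = interference check ratio from 0.5 to 1.5 plus GFP to RFP signal ratio inhibition reaching or exceeding a fixed threshold, cut at about 30% in these data, passing the limit was not always enough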
hiPSC survival: enhancers of single-cell hiPSC survival, primary screen, ATPlite luminescence | AID 602274, 2012 | survival enhancement, % at 20 µM | actives 0.044% (n = 360,000) | 100% = ROCK inhibitor wells, 0% = DMSO; in the data active = survival enhancement above about 18%;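 note: cells exposed to compounds for 16 hours before the ATP read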
* hit, by the source's call; x = no result given; ! = repeats disagree. Shown are actives, neighbours in structure and some others; about 1.8% of the full set was active somewhere.

SMILES | Cneo AK release | DAGLB inhibitor | MT1-MMP act inh | Ecoli rRNA inh | SKN-1 inh | hiPSC survival
O=C(Cc1ccc(Cl)cc1)Nc1cc(S(=O)(=O)N2CCOCC2)ccc1N1CCCC1 | x | -1.6 | -4.0 | -26.1* | 0.3 | -0.2
N/C(=N\OC(=O)c1ccco1)c1ccc(Br)cc1 | -1.3 | -3.8 | 1.5 | x | 50.2* | 0.8
COc1c(O)cc2c(c1O)[C@@H]1OC(CO)C(O)C(O)[C@H]1OC2=O (stereo partly drawn) | -1.0 | 0.8 | 0.7 | x | 4.6 | -0.9
COc1ccc2c3c([nH]c2c1)[C@H](CO)N(C(=O)C1CC1)CC31CN(Cc2nccs2)C1 | x | x | x | -0.3 | x | x
Cc1ccc(CN2CCN(/N=C\c3cccc([N+](=O)[O-])c3)CC2)cc1 | -3.1 | -21.8 | 0.6 | -25.2* | 17.1 | 2.8
COc1cc(CO)cc(Br)c1OCC(=O)Nc1cccc2ccccc12 | 0.9 | 0.3 | -2.6 | -23.9* | -5.9 | -0.1
CCCCCCCCOc1ccc(C2OC34CCCCC3C(C#N)(C#N)C2(C#N)C(=N)O4)cc1 (stereo not drawn) | 2.5 | -3.7 | -33.8 | x | 47.0* | 1.2
COc1ccc(CN(C)C[C@@H]2Oc3ccc(NC(=O)Nc4ccc(F)cc4)cc3CC(=O)N([C@H](C)CO)C[C@H]2C)cc1 | 115.1* | x | x | -54.7 | x | x
O=C(Nc1ccc(Cl)cc1)Nc1ccc(Br)cn1 | -0.5 | -0.5 | -3.3 | 7.1 | 37.1* | 0.7
Cc1cccc(-c2ccc([C@H]3[C@H]4CN(C(=O)NC5CCCCC5)CC(=O)N4[C@H]3CO)cc2)c1 | x | x | x | -1.1 | x | x
CCCNC(=O)N1[C@H](CO)[C@@H](c2ccc(C3=CCCC3)cc2)[C@H]1CNC(C)=O | 0.3 | x | x | -10.2 | x | x
Oc1c(N=Nc2ccccn2)ccc2ccccc12 | x | 40.2* | 76.7 | x | 46.1* | -3.9
O=C(O)c1[nH]c2ccc(Br)cc2c1CCN1C(=O)c2cccc([N+](=O)[O-])c2C1=O | x | 11.3 | 1.6 | -28.2* | -14.0 | 0.4
CO[C@@H]1CN(C)C(=O)c2ccc(NC(=O)NC(C)C)cc2OC[C@H](C)NC[C@@H]1C | 81.9* | x | x | 3.3 | x | x
COc1ccccc1-c1cnc2c(c1)C(=O)N([C@@H](C)CO)C[C@H](C)[C@@H](CN(C)Cc1cccnc1)O2 | -5.4 | x | x | -1.2 | x | x
C[C@@H]1CN([C@H](C)CO)C(=O)c2cc(NC(=O)NC3CCCCC3)ccc2O[C@@H](C)CCCCO[C@H]1CN(C)Cc1ccc2c(c1)OCO2 | -7.1 | x | x | 2.9 | x | x
C[C@@H]1CN([C@H](C)CO)C(=O)c2cc(NS(=O)(=O)c3ccc(Cl)cc3)ccc2O[C@@H]1CN(C)S(C)(=O)=O | x | x | x | -1.4 | x | x
Nc1cccnc1Oc1ccccc1F | 1.6 | -0.5 | -1.2 | 4.6 | -3.2 | 0.1
COc1ccc(NC(=O)N(C)C[C@H]2Oc3ccc(NC(=O)NC4CCCCC4)cc3CC(=O)N([C@@H](C)CO)C[C@H]2C)cc1 | x | x | x | 2.6 | x | x
CC(C)N(Cc1nc(-c2ccccc2)no1)C(=O)c1ccc2c(c1)OCO2 | 4.8 | -3.1 | -4.0 | -29.3* | 20.8 | -2.4
Brc1ccc(/C=N/Nc2ccc3ccccc3n2)cc1 | -1.3 | -5.3 | x | x | 45.2* | -1.1
CC(OC(=O)c1ccc2c(=O)n3c(nc2c1)CCC3)C(=O)Nc1ccc(C(N)=O)cc1 (stereo not drawn) | -1.1 | -1.7 | -2.5 | 10.0 | -5.7 | 26.4*
Nc1ccc(N=Nc2ccccc2)c2ccccc12 | -0.3 | 3.3 | 3.5 | 3.5 | -5.3 | -0.3
CC(C)CC#Cc1cnc2c(c1)C(=O)N([C@H](C)CO)C[C@H](C)[C@@H](CN(C)C(=O)C1CCOCC1)O2 | 2.9 | x | x | -6.7 | x | x
